Data set [1] concerns Rattus norvegicus. The data set can be described thus: Antifertility activity in Wistar rat assessed as inhibition of preimplantive gestation by measuring resorptions at 36 mg/kg, po administered in days 9 to 12 of pregnancy measured on day 21. Format: functional. Set-up: scale not given: the % may be the effect or the level left. In outline:
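Given orally in sesame oil (0.5 mL per 200 g body weight) to groups of five female Wistar-derived rats on days 9–12 of pregnancy. Outcome scored as percent resorptions.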

The subject of data set [2] is Rattus norvegicus. The data set can be described thus: Androgenic activity in castrate immature Wistar rat at 2.5 mg/kg, po qd for 7 days relative to 17-methyl-testosterone. Format: functional. The method, boiled down:
(§1)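 Castrated immature rats dosed orally once a day for 7 days, in sesame oil at 0.2 mL per dose. Read-out was ventral prostate weight. Potency is expressed relative to 17-methyltestosterone. MED is the smallest tested dose giving a significant rise in ventral prostate weight.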

Data set [3] concerns Rattus norvegicus. Put plainly: Antifertility activity in Wistar rat assessed as inhibition of preimplantive gestation by measuring resorptions at 2.5 mg/kg, po administered in days 9 to 12 of pregnancy measured on day 21. Format: functional. Details: scale not given: the % may be the effect or the level left. The method, boiled down:
(§2)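 Groups of five pregnant female Wistar-derived rats dosed orally on days 9–12 of pregnancy, in sesame oil at 0.5 mL per 200 g body weight. Read-out was the percentage of resorptions.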

For data set [4], the system named is Rattus norvegicus. The data set can be described thus: Androgenic activity in po dosed castrate immature Wistar rat assessed as dose required to produce significant increase in ventral prostate weight administered qd for 7 days. Format: functional. The note with it: Prostate gland, 168 h, read-out: MED. The method, boiled down: as §1
Data set [5] concerns Rattus norvegicus. The data set can be described thus: Antifertility activity in Wistar rat assessed as inhibition of preimplantive gestation by measuring resorptions at 5 mg/kg, po administered in days 9 to 12 of pregnancy measured on day 21. Format: functional. Details: scale not given: the % may be the effect or the level left. The method, boiled down: as §2
For data set [6], the system named is Rattus norvegicus. Put plainly: Antiandrogenic activity in rat at 10 to 100 mg/kg. Format: functional, organism-based.
Data set [7] deals with Rattus norvegicus. The data set can be described thus: Antiprogestational activity in rat at 10 to 100 mg/kg. Format: functional, organism-based.
Data set [8] concerns Oryctolagus cuniculus. The data set can be described thus: Antiprogestational activity in rabbit at 10 to 100 mg/kg. Format: functional, organism-based.
Data set [9] deals with Oryctolagus cuniculus. The data set can be described thus: Toxicity in rabbit assessed as adverse effect at 10 to 100 mg/kg. Format: organism-based. Set-up: dose 10-100 mg/kg. Particulars: in vivo.
Data set [10] deals with Rattus norvegicus. Put plainly: Androgenic activity in rat at 10 to 100 mg/kg. Format: functional, organism-based.
Data set [11] has as its system Oryctolagus cuniculus. Put plainly: Androgenic activity in rabbit at 10 to 100 mg/kg. Format: functional, organism-based.
Data set [12] relates to Oryctolagus cuniculus. The data set can be described thus: Antiestrogenic activity in rabbit at 10 to 100 mg/kg. Format: functional, organism-based.
Data set [13] relates to Rattus norvegicus. Put plainly: Progestational activity in rat at 10 to 100 mg/kg. Format: functional, organism-based.
Data set [14] has as its system Oryctolagus cuniculus. The data set can be described thus: Progestational activity in rabbit at 10 to 100 mg/kg. Format: functional, organism-based.
Data set [15] has as its system Oryctolagus cuniculus. The data set can be described thus: Antiandrogenic activity in rabbit at 10 to 100 mg/kg. Format: functional, organism-based.
In data set [16] the test system is Rattus norvegicus. The data set can be described thus: Toxicity in rat assessed as adverse effect at 10 to 100 mg/kg. Format: organism-based. Set-up: dose 10-100 mg/kg. Particulars: in vivo.
In data set [17] the test system is Oryctolagus cuniculus. Put plainly: Estrogenic activity in rabbit at 10 to 100 mg/kg. Format: functional, organism-based.
In data set [18] the test system is Rattus norvegicus. Put plainly: Antifertility activity in Wistar rat assessed as inhibition of preimplantive gestation by measuring resorptions at 5 mg/kg, po administered in days 1 to 6 of pregnancy measured on day 21. Format: functional, organism-based. Details: dose 5 mg/kg.
The subject of data set [19] is Rattus norvegicus. The data set can be described thus: Antiestrogenic activity in rat at 10 to 100 mg/kg. Format: functional, organism-based.
The subject of data set [20] is Rattus norvegicus. The data set can be described thus: Antifertility activity in Wistar rat assessed as inhibition of preimplantive gestation by measuring resorptions at 2.5 mg/kg, po administered in day 11 of pregnancy measured on day 21. Format: functional, organism-based. Set-up: dose 2.5 mg/kg.
Data set [21] has as its system Rattus norvegicus. Put plainly: Estrogenic activity in rat at 10 to 100 mg/kg. Format: functional, organism-based.
Data set [22] deals with Rattus norvegicus. The data set can be described thus: Antifertility activity in Wistar rat assessed as inhibition of preimplantive gestation by measuring resorptions at 10 mg/kg, po administered in days 9 to 12 of pregnancy measured on day 21. Details: scale not given: the % may be the effect or the level left. Format: functional. In outline: as §2
Data set [23] has as its system Rattus norvegicus. The data set can be described thus: Androgenic activity in castrate immature Wistar rat at 10 mg/kg, po qd for 7 days relative to 17-methyl-testosterone. Format: functional. The method, boiled down: as §1
In data set [24] the test system is Rattus norvegicus. The data set can be described thus: Antifertility activity in Wistar rat assessed as inhibition of preimplantive gestation by measuring resorptions at 50 mg/kg, po administered in days 9 to 12 of pregnancy measured on day 21. Format: functional. Details: scale not given: the % may be the effect or the level left. The method, boiled down:
as §2

The source made the active and inactive calls. The calls are words filed in the database; no cut-off is given here.

Turning to `C[C@]12CC/C(=N\Oc3ccc([N+](=O)[O-])cc3)C[C@@H]1CC[C@@H]1[C@@H]2CC[C@]2(C)/C(=N/O)CC[C@@H]12`, in the data set with Rattus norvegicus [1], the Activity is 0%.
`CC(=O)O[C@H]1CC[C@H]2[C@@H]3CC[C@H]4C/C(=N/Oc5ccc([N+](=O)[O-])cc5)CC[C@]4(C)[C@H]3CC[C@]12C`: the Activity with Rattus norvegicus [2] is on record as 2.5%; in the data set on Rattus norvegicus [3], 96.6%. The minimal effective dose in the data set on Rattus norvegicus [4] was determined as 30 mg/kg.
As for `C[C@]12C[C@@H](Cl)/C(=N\Oc3ccc([N+](=O)[O-])cc3)C[C@@H]1CC[C@@H]1[C@@H]2CC[C@]2(C)[C@@H](O)CC[C@@H]12`, the Activity with Rattus norvegicus [5] amounted to 100%.
Still for that read-out and setting: the result for `CCCCCCC(=O)O[C@H]1CC[C@H]2[C@@H]3CC[C@H]4C/C(=N/Oc5ccc([N+](=O)[O-])cc5)CC[C@]4(C)[C@H]3CC[C@]12C` reads 100%.
Regarding `CC(=O)O[C@H]1CC[C@H]2[C@@H]3CC[C@H]4C/C(=N/Oc5ccc([N+](=O)[O-])cc5)[C@H](Cl)C[C@]4(C)[C@H]3CC[C@]12C` [NISTERIME ACETATE], the result in the data set with Rattus norvegicus [6], in the data set on Rattus norvegicus [7], in the data set with Oryctolagus cuniculus [8], in the data set with Rattus norvegicus [10], in the data set with Oryctolagus cuniculus [11] and with Oryctolagus cuniculus [12] was inactive. Moreover, the outcome in the data set with Rattus norvegicus [13], with Oryctolagus cuniculus [14], with Oryctolagus cuniculus [15], in the data set with Oryctolagus cuniculus [17], with Rattus norvegicus [19] and in the data set on Rattus norvegicus [21] was inactive. In addition, the Activity result in the data set with Oryctolagus cuniculus [9] is “Non-toxic”; in the data set on Rattus norvegicus [3], 100%; in the data set on Rattus norvegicus [16], “Non-toxic”. Moreover, the inhibition result in the data set with Rattus norvegicus [18] and with Rattus norvegicus [20] was “Active” each time. Also, in the data set on Rattus norvegicus [4], the minimal effective dose was above 90 mg/kg.
Take `C[C@]12CC[C@H]3[C@@H](CCC4=C/C(=N/Oc5ccc([N+](=O)[O-])cc5[N+](=O)[O-])CC[C@@]43C)[C@@H]1CC[C@@H]2O`: the figures for the Activity in the data set with Rattus norvegicus [22] and in the data set with Rattus norvegicus [23] were 80.8% and 80%, respectively. The minimal effective dose in the data set with Rattus norvegicus [4] was found to be 1.5 mg/kg.
Consider `C[C@]12CC/C(=N\Oc3ccc([N+](=O)[O-])cc3C(F)(F)F)C[C@@H]1CC[C@@H]1[C@@H]2CC[C@]2(C)[C@@H](O)CC[C@@H]12`, for which, in the data set with Rattus norvegicus [24], the Activity came out at 0%.
